# ChEMBL document CHEMBL4184124, “Progress in antischistosomal N,N'-diaryl urea SAR” (Bioorg Med Chem Lett, 2018)
# Activity calls are given as the source filed them. No cut-off for these calls is given here.
# How the values were obtained:
# [1] = Octanol-[…] partition coefficient, log D of the compound at pH 7.4 by RP-HPLC method
# [2] = Kinetic solubility of the compound in 0.01M HCl at pH 2 by nephelometric method; assay type: physicochemical; conditions: read-out: Kinetic_solubility
# In short: (§1)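 DMSO stocks spiked into pH 6.5 phosphate buffer or 0.01 M HCl (approx. pH 2.0); nephelometry gave a solubility concentration range.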
# [3] = Kinetic solubility of the compound in phosphate buffer at pH 6.5 by nephelometric method; assay type: physicochemical; conditions: read-out: Kinetic_solubility
# In short: as §1
# [4] = Intrinsic clearance in mouse liver microsomes assessed per mg protein after 60 mins in presence of NADPH generating system; assay type: ADME, microsome; conditions: 1 h
# [5] = Intrinsic clearance in human liver microsomes assessed per mg protein after 60 mins in presence of NADPH generating system; assay type: ADME, microsome; conditions: 1 h
# [6] = tested on: Schistosoma mansoni; assay: Antischistosomal activity against Schistosoma mansoni cercariae infected in NMRI mouse assessed as reduction in worm burden at 100 mg/kg, po administered as single dose via gavage measured after 21 days relative to control; assay type: functional; set-up: scale not given: the % may be the effect or the level left
# In short: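 Infected mice given a single 100 mg/kg oral dose; efficacy read as worm burden reduction (%).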
# [7] = Cmax in mouse at 46.3 mg/kg, po; assay type: ADME, organism-based; set-up: dose 46.3 mg/kg, route oral; conditions: in vivo
# [8] = tested on: Schistosoma mansoni; assay: Antischistosomal activity against Schistosoma mansoni infected in NMRI mouse assessed as reduction in worm burden at 400 mg/kg, po administered as single dose measured after 14 days relative to control; assay type: functional; set-up: scale not given: the % may be the effect or the level left
# [9] = Half-life in mouse at 46.3 mg/kg, po; assay type: ADME, organism-based; conditions: in vivo
# [10] = tested on: Schistosoma mansoni; assay: Antischistosomal activity against Schistosoma mansoni Liberian cercariae measured after 72 hrs by microscopic analysis; assay type: functional, organism-based
# In short: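 Newly transformed schistosomula prepared from cercariae, first screened at 10 µM as a gate. Active compounds then went through a concentration titration to derive IC50 values.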
# [11] = tested on: HEK293; assay: Cytotoxicity against HEK293 cells; assay type: cell-based; conditions: Homo sapiens
# [12] = Half-life in Swiss mouse at 100 mg/kg, po administered as single dose via gavage by LC-MS analysis; assay type: ADME, organism-based; conditions: in vivo
# In short: (§2)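 Single 100 mg/kg oral dose given to non-infected male Swiss outbred mice; plasma sampled over 48 h post-dose; n=2 mice per time point, mean values. AUC taken to last measured concentration.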
# [13] = tested on: U2OS; assay: Cytotoxicity against human U2OS cells; assay type: cell-based
# [14] = Cmax in Swiss mouse at 100 mg/kg, po administered as single dose via gavage by LC-MS analysis; assay type: ADME, organism-based; set-up: dose 100 mg/kg, route oral; conditions: in vivo
# In short: as §2
# [15] = Cytotoxicity against human HC04 cells; assay type: cell-based
# [16] = Tmax in Swiss mouse at 100 mg/kg, po administered as single dose via gavage by LC-MS analysis; assay type: ADME, organism-based; conditions: in vivo
# In short: as §2
# [17] = tested on: Schistosoma mansoni; assay: Antischistosomal activity against newly transformed stage of Schistosoma mansoni measured after 72 hrs by microscopic analysis; assay type: functional, organism-based
# In short: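 Newly transformed schistosomula were first screened at 10 µM; compounds that killed them were then run as a concentration titration to derive IC50 values.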
# [18] = AUC (0 to last) in Swiss mouse at 100 mg/kg, po administered as single dose via gavage by LC-MS analysis; assay type: ADME, organism-based; set-up: dose 100 mg/kg, time 0 - last, route oral; conditions: in vivo
# In short: as §2
# [19] = tested on: Schistosoma mansoni; assay: Antischistosomal activity against adult stage of Schistosoma mansoni measured after 72 hrs by microscopic analysis; assay type: functional, organism-based
# [20] = tested on: HFF; assay: Cytotoxicity against HFF; assay type: cell-based; conditions: Homo sapiens
# [21] = tested on: Schistosoma mansoni; assay: Antischistosomal activity against newly transformed stage of Schistosoma mansoni assessed as parasite death at 10 uM; assay type: functional, organism-based
# In short: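 Newly transformed schistosomula exposed at 10 µM as a screen for killing; active compounds then titrated to give IC50.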
# [22] = Plasma concentration in Swiss mouse at 100 mg/kg, po administered as single dose via gavage measured up to 48 hrs by LC-MS analysis; assay type: ADME, organism-based
# In short: as §2
# [23] = Drug uptake in Swiss mouse plasma at 100 mg/kg, po administered as single dose via gavage measured after 2 hrs by LC-MS analysis; assay type: ADME, organism-based; conditions: in vivo
# In short: as §2
# [24] = tested on: Schistosoma mansoni; assay: Antischistosomal activity against Schistosoma mansoni cercariae infected in NMRI mouse assessed as reduction in worm burden at 80 mg/kg, po administered as four consecutive dose via gavage measured after 21 days relative to control; assay type: functional; set-up: scale not given: the % may be the effect or the level left
# In short: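 Infected mice given four consecutive 80 mg/kg oral doses; efficacy read as worm burden reduction (%).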
# [25] = Drug uptake in Swiss mouse plasma at 100 mg/kg, po administered as single dose via gavage measured after 4 to 48 hrs by LC-MS analysis; assay type: ADME, organism-based; conditions: in vivo
# In short: as §2
Compound,chromatographic logD [1],solubility kinetic [2] [µg/mL],solubility kinetic [3] [µg/mL],CLH [4] [µL/min/mg],CLH [5] [µL/min/mg],Activity [6] [%],IC50 [11] [µM],IC50 [13] [µM],Cmax [14] [µM],IC50 [15] [µM],IC50 [17] [µM],AUC(0-t) [18] [µM·h],IC50 [19] [µM],IC50 [20] [µM],Activity [21],also measured
Cc1cc(NC(=O)Nc2ccc(F)c(C(F)(F)F)c2)on1,3.2,12.5 to 25,6.3 to 12.5,108,73,–,–,–,–,–,–,–,–,–,–,–
O=C(Nc1ccc(Cl)c(Cl)c1)Nc1ccc(Cl)c(Cl)c1,–,–,–,–,–,0,–,–,–,–,–,–,–,–,–,Cmax [7]: 4.4 µM; Activity [8]: 53%; half-life [9]: 4.7 h; IC50 [10]: 0.8 µM
N#Cc1ccc(NC(=O)Nc2ccnc(C(F)(F)F)c2)cc1,3,1.6 to 3.1,1.6 to 3.1,< 7,< 7,1.6,> 100,> 100,20,> 100,1.9,175,3.3,> 100,Active,half-life [12]: 2.3 h; Tmax [16]: 2 h
O=C(Nc1ccc(F)c(C(F)(F)F)c1)Nc1ccccn1,3.7,1.6 to 3.1,< 1.6,705,188,–,–,–,–,–,–,–,–,–,–,–
O=C(Nc1ccnc(C(F)(F)F)c1)Nc1ccc2c(c1)OC(F)(F)O2,3.7,3.1 to 6.3,3.1 to 6.3,16,< 7,2.1,> 100,> 100,55,> 100,1.3,2270,0.75,80,Active,concentration at 48 h [22]: > 5 µM
O=C(Nc1ccc(C(=O)O)cc1)Nc1ccc(F)c(C(F)(F)F)c1,1.5,< 1.6,12.5 to 25,< 7,< 7,–,–,–,–,–,–,–,–,–,–,–
O=C(Nc1ccc2c(c1)OC(F)(F)O2)Nc1ccc(F)c(C(F)(F)F)c1,4.5,< 1.6,< 1.6,< 7,< 7,0,> 100,> 100,27,> 100,0.21,989,0.49,67,Active,concentration at 48 h [22]: > 5 µM
N#Cc1ccc(NC(=O)Nc2ccc(F)c(C(F)(F)F)c2)cc1,3.8,< 1.6,< 1.6,12,< 7,37,> 100,> 100,31,> 100,1.6,216,0.94,60,Active,half-life [12]: 2.7 h; Tmax [16]: 4 h
O=C(Nc1cccnc1)Nc1ccc(F)c(C(F)(F)F)c1,3,50 to 100,12.5 to 25,154,13,–,–,–,–,–,–,–,–,–,–,–
O=C(Nc1ccc(F)c(C(F)(F)F)c1)Nc1cnccn1,3,1.6 to 3.1,< 1.6,160,210,–,–,–,–,–,–,–,–,–,–,–
O=C(Nc1cccc(C(=O)O)c1)Nc1ccc(F)c(C(F)(F)F)c1,1.6,1.6 to 3.1,12.5 to 25,< 7,< 7,–,–,–,–,–,–,–,–,–,–,–
O=C(Nc1ccc(F)c(C(F)(F)F)c1)Nc1ccc(F)c(C(F)(F)F)c1,4.5,< 1.6,–,7,10,40,> 100,> 100,31,> 100,0.15,394,0.19,57,Active,Drug uptake [23]: Active; half-life [12]: 11 h; Tmax [16]: 4 h; concentration at 48 h [22]: > 1 µM
O=C(Nc1ccncc1)Nc1ccncc1,1.3,> 100,12.5 to 25,188,< 7,–,–,–,–,–,–,–,–,–,–,–
NC(=O)c1ccccc1NC(=O)Nc1ccc(F)c(C(F)(F)F)c1,3.3,1.6 to 3.1,1.6 to 3.1,69,81,–,–,–,–,–,–,–,–,–,–,–
O=C(Nc1ccnc(C(F)(F)F)c1)Nc1ccc(F)c(C(F)(F)F)c1,3.8,3.1 to 6.3,3.1 to 6.3,< 7,< 7,50,> 100,> 100,56,> 100,0.74,1490,0.66,71,Active,Activity [24]: 53%; half-life [12]: 18 h; Drug uptake [25]: Active; Tmax [16]: 7.5 h
O=C(Nc1ccnc(C(F)(F)F)c1)Nc1ccnc(C(F)(F)F)c1,3,12.5 to 25,12.5 to 25,< 7,< 7,20,> 100,> 100,40,> 100,2.4,953,0.88,> 100,Active,half-life [12]: 10 h; Drug uptake [25]: Active; Tmax [16]: 4 h
O=C(Nc1ccncc1)Nc1ccc(F)c(C(F)(F)F)c1,3.2,6.3 to 12.5,6.3 to 12.5,37,12,–,–,–,–,–,5.6,–,> 10,–,Active,–
NC(=O)c1ccc(NC(=O)Nc2ccc(F)c(C(F)(F)F)c2)cc1,2.7,6.3 to 12.5,6.3 to 12.5,22,28,–,–,–,–,–,–,–,–,–,–,–
O=C(Nc1ccc2c(c1)OC(F)(F)O2)Nc1ccc2c(c1)OC(F)(F)O2,4.4,< 1.6,< 1.6,12,< 7,0,> 100,> 100,25,> 100,0.26,679,0.49,79,Active,half-life [12]: 13 h; concentration at 48 h [22]: > 5 µM
CC(=O)c1ccc(NC(=O)Nc2ccc(F)c(C(F)(F)F)c2)cc1,3.6,< 1.6,< 1.6,14,16,–,–,–,–,–,–,–,–,–,–,–
O=C(Nc1cnccn1)Nc1cnccn1,0.8,6.3 to 12.5,6.3 to 12.5,157,18,–,–,–,–,–,–,–,–,–,–,–
